Rows were chosen to be rich in hits. Some 1.8% of all compounds tested hit in one or more screens of this group.
Ecoli rRNA inh: selective bacterial rRNA inhibition in E. coli; E. coli WT GFP vs humanized-ribosome RFP mutants, fluorescence, 24 h; hits give low values; DMSO median 0, no signal -100; GFP signal change (wild-type ribosome), % (concentration not given with the values); 350,000 compounds, 1.6% hits; AID 720706;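 active = significant combined selectivity score with lowered wild-type GFP, culture density cut under 30%, mutant RFP and density less affected; inactive = any of these conditions unmet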
DAGLB inhibitor: diacylglycerol lipase beta (human) inhibition; Q8NCG7; HEK293T DAGLB membrane lysate, EnzChek fluorogenic substrate; inhibition, % at 5.17 µM; 340,000 compounds, 0.059% hits; AID 504411; in the data active = inhibition above about 34%;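 note: 0% = enzyme with vehicle and 100% = wells lacking enzyme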
Target sequence (Q8NCG7 whole entry, looked up): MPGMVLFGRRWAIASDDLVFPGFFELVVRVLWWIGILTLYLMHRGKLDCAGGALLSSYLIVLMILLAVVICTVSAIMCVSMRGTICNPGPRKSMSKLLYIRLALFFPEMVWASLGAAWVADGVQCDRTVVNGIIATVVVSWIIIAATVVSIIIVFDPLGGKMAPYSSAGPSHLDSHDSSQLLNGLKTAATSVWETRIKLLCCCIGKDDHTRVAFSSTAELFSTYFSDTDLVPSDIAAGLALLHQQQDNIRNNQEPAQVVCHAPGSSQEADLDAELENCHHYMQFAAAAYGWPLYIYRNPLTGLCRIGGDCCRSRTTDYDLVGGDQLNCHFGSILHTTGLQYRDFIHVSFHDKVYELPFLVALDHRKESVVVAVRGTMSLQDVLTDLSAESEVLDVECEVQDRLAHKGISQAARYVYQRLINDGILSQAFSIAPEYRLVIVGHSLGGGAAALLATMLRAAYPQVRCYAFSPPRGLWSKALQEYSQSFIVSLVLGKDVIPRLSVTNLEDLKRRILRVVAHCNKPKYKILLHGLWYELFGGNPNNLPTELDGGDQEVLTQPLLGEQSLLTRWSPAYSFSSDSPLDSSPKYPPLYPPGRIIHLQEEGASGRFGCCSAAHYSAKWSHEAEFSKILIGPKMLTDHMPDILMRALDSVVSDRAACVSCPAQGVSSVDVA
SKN-1 inh: C. elegans SKN-1 inhibition | AID 624304 | 360,000 compounds, 0.49% hits | C. elegans VP596 Pgst-4::GFP/RFP ratio, acrylamide-induced, 24 h | inhibition, % at 21.8 µM;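 active = interference check ratio from 0.5 to 1.5 plus GFP to RFP signal ratio inhibition reaching or exceeding a fixed threshold, cut at about 30% in these data, passing the limit was not always enough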
iPSC survival up: hiPSC single-cell survival enhancement; ATPlite luminescence; 100% = ROCK inhibitor wells, 0% = DMSO; survival enhancement, % at 20 µM; 360,000 compounds, 0.044% hits; in the data active = survival enhancement above about 18%;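 note: cells exposed to compounds for 16 hours before the ATP read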
Cneo AK release: causes C. neoformans cell lysis; adenylate kinase release luminescence, 4 h; normalised: neutral wells 0, clomiphene wells 100; lysis activity, % at 15 µM; 360,000 compounds, 0.2% hits;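 active = mean lysis activity across replicates of at least 80%, whatever share of replicates individually reach that level; inactive = mean lysis activity below 80%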
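read-out = cell lysis signal | test system = log-phase Cryptococcus neoformans yeast cells | input = cells at 5 × 10^6 per mL | medium = fresh YPD growth medium | signal = luminescent adenylate kinase detection reagent | timing = 4 h at 37 °C static, read 1 h later | dosing = single dose | controls = Clomiphene as positive lysis control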
MT1-MMP act inh: inhibitors of human MT1-MMP activation | P50281 | HT1080 RFP-PRO-GFP cells, GFP/RFP ratio fluorescence, overnight; percent of plate control window, DMSO zero | GFP/RFP ratio change, % at 20 µM | 360,000 compounds, 0.061% hits | AID 651647;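 active = GFP/RFP ratio change of at least 30% with cell ATP level not reduced by more than half and red fluorescence within 50% of control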
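Assay system: HT1080 RFP-PRO-GFP cells. Benchmarks: DMSO vehicle wells and RFP-L50D-GFP reporter cell wells. Times: overnight cell settling, then overnight compound exposure, 37 °C, 5% CO2. Compound: 20 µM single dose, 1% DMSO. Read-out basis: GFP/RFP fluorescence ratio.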
Numbers without * were called inactive; · = no result given.

SMILES	Ecoli rRNA inh	DAGLB inhibitor	SKN-1 inh	iPSC survival up	Cneo AK release	MT1-MMP act inh
C[C@@H]1CCCCO[C@H](CN(C)S(=O)(=O)c2cccs2)[C@@H](C)CN([C@H](C)CO)C(=O)c2cc(NC(=O)Nc3ccc(C(F)(F)F)cc3)ccc2O1	4	·	·	·	0	·
N=c1c2c(n(Cc3ccc(F)cc3)c3c1CCC3)CCC2	-29*	2	-14	-2	·	5
CCCC#Cc1cnc2c(c1)C(=O)N([C@H](C)CO)C[C@H](C)[C@H](CN(C)C(=O)Nc1ccc(OC)cc1)O2	-1	·	·	·	0	·
Cc1ccc(S(=O)(=O)CCC(=O)OCc2ccc(Cl)cc2)cc1	-26*	-5	10	0	·	0
Cc1cccc(C)c1NC1=C(Cl)C(=O)OC1OC(=O)c1ccccc1 (stereo not drawn)	-32	8	3	0	·	-4
COc1ccc2c3c(n(C)c2c1)[C@H](CO)N(Cc1ccncc1)CC31CN(C(=O)C2CCC2)C1	-3	·	·	·	·	·
NC(=O)N/N=C/c1cn(-c2ccccc2)nc1-c1ccccc1	-18*	2	-4	1	·	2
COc1ccc(C(=O)NC(=S)NCc2cccnc2)cc1OC	-29*	-3	-1	2	-1	0
COc1ccc(NC(=O)N(C)C[C@@H]2OCCCC[C@@H](C)Oc3ccc(NC(=O)Nc4ccc(F)cc4)cc3C(=O)N([C@H](C)CO)C[C@H]2C)cc1	-1	·	·	·	0	·
CC1=NN(c2ccccc2)C(=O)/C1=C/N(C)C	9	-1	-9	0	0	0
CO[C@@H]1CC[C@@H]2CCOc3c(C#N)cccc3C(=O)N(C)C[C@H](c3ccccc3)CC(=O)N(C)C[C@@H]1O2	3	·	·	·	83*	·
O=C(N/N=C/c1cc(Br)c(O)c(Br)c1O)c1ccc2c(c1)OCCO2	-19*	9	1	0	-5	4
COc1cc2[nH]c(=S)nc(NCc3ccccc3)c2cc1OC	-16*	0	-10	1	0	3
Oc1cccc(NC(=S)Nc2ccc(SC(F)F)cc2)c1	-24	3	3	1	·	7
CCOc1ccc2nc(N3CCCCCC3)sc2c1	-32*	-4	26	0	-3	-1
CCCNC(=O)Nc1ccc2c(c1)C(=O)N(C)C[C@H](OC)[C@@H](C)CN(Cc1cccnc1)[C@H](C)CO2	2	·	·	·	81*	·
C[C@@H]1CN([C@@H](C)CO)C(=O)c2cccc(NC(=O)Nc3ccc4c(c3)OCO4)c2O[C@H]1CN(C)Cc1ccc(Cl)c(Cl)c1	-5	·	·	·	0	·
Cc1ccccc1NC(=O)c1ccc([N+](=O)[O-])o1	·	1	-2	-2	·	1
O=C(CSCc1ccccc1)N/N=C/c1ccccc1OCc1ccccc1	-27*	1	11	1	6	-3
CO[C@@H]1CN(C)C(=O)c2ccc(NC(C)=O)cc2OC[C@H](C)N(CC2CCCCC2)C[C@H]1C	-4	·	·	·	19	·
Cc1noc(C)c1NC(=O)Nc1ccc2c(c1)CC(=O)N([C@H](C)CO)C[C@H](C)[C@H](CN(C)S(=O)(=O)c1c(C)noc1C)O2	2	·	·	·	0	·
O=C(Nc1cc(C(F)(F)F)ccc1N1CCCCC1)C1=COCCO1	6	-11	39*	0	-1	0
Cn1nc(C(=O)NNc2c(F)c(F)cc(F)c2F)c2ccccc2c1=O	-21*	-1	-1	3	0	7
O=C(O)CCSc1nc2ccccc2n1-c1ccccc1	-24*	-1	15	0	1	6
CN(c1ccccc1)S(=O)(=O)c1ccc(-c2ccccc2)cc1	-24*	-16	-4	1	-2	2
SMILES	Ecoli rRNA inh	DAGLB inhibitor	SKN-1 inh	iPSC survival up	Cneo AK release	MT1-MMP act inh
CC(C)NC(=O)Nc1ccc2c(c1)C(=O)N([C@@H](C)CO)C[C@H](C)[C@@H](CN(C)S(=O)(=O)c1cccs1)OCCCC[C@H](C)O2	-3	·	·	·	87*	·
CS(=O)(=O)N(CC(=O)Nc1ccc2c(c1)OCO2)c1ccc2c(c1)OCO2	·	2	22	-4	-1	3
O=C(c1cnn(C(=O)c2ccco2)c1)c1cc(Cl)cc(Cl)c1O	-25*	0	1	0	3	-5
C[C@H](NC(=O)C[C@@H]1C=C[C@H](NC(=O)CN2CCOCC2)[C@@H](CO)O1)c1ccccc1	4	·	·	·	91*	·
COc1ccc(OC)c(-c2csc(NC(=O)C3c4ccccc4Oc4ccccc43)n2)c1	·	-6	3	1	-1	-30
Cc1ccc(S(=O)(=O)NCc2ccc3[nH]c(C)cc3c2)cc1	-3	6	24	1	2	-2
C[C@H](NC(=O)C[C@H]1C[C@@H]2c3cc(NC(=O)C4CCC4)ccc3O[C@@H]2[C@@H](CO)O1)c1ccccc1	-9	·	·	·	61	·
CCC(=O)N1c2ccc(S(=O)(=O)CCC(=O)NC3CCCC3)cc2CC1C (stereo not drawn)	·	0	-2	-2	1	-1
CCCNC(=O)N1[C@@H]2c3ccc(-c4cccc(F)c4)c(=O)n3C[C@H]1[C@H](CO)[C@H]2C(=O)NC1CCC1	3	·	·	·	·	·
C/C(=N\N=C(/N)SC1CC(=O)N(c2ccc(Cl)c(Cl)c2)C1=O)c1cccs1 (stereo not drawn)	-39*	1	0	-1	-1	1
Cc1ccccc1NC(=S)N(Cc1ccco1)C(C)c1cccs1 (stereo not drawn)	-13	-1	-5	1	5	-2
Cc1ccc(S(=O)(=O)N(C)C[C@H]2Oc3c(cccc3N(C)C)C(=O)N([C@@H](C)CO)C[C@H]2C)cc1	-5	·	·	·	90*	·
O=C(COc1ccc(-c2nnco2)cc1)Nc1c(F)cccc1F	6	0	9	1	-1	1
Cc1cc(C)nc(N/N=C/c2cc(Br)ccc2O)n1	-37*	3	2	0	4	·
Cc1ccc2sc(NC(=O)c3cccc(N4C(=O)CCC4=O)c3)nc2c1C	3	-1	38*	0	-1	-2
COc1ccc(OCC(=O)Sc2ccc(C)cc2)cc1	·	-8	43*	-2	-4	1
CO[C@@H]1CN(C)C(=O)c2ccc(NC(=O)c3ccccc3)cc2OC[C@@H](C)N(C)C[C@H]1C	-1	·	·	·	·	·
C[C@@H]1CN([C@H](C)CO)C(=O)c2cc(C#Cc3ccccn3)cnc2O[C@@H]1CN(C)Cc1ccncc1	2	·	·	·	2	·
O=C(NC(=S)N1CCCCC1)c1cccs1	·	-1	8	4	·	5
O=C(NNc1nc2cc3c(cc2s1)OCCO3)c1ccccc1	-27*	3	-1	0	·	5
CC(C)[C@@H]1C(=O)N[C@@H](c2ccccc2)CC=CC[C@@H](C)Oc2ccccc2C(=O)N1C (mixture of isomers)	-4	·	·	·	·	·
COc1ccc2nc(SCC(=O)Nc3ccccc3OC)[nH]c2c1	-24*	0	-8	0	·	5
O=C(Cc1ccncc1)NCC[C@H]1CC[C@@H](NC(=O)C2CC2)[C@@H](CO)O1	4	·	·	·	-4	·
